Test results published in ChEMBL document CHEMBL3046055, “Synthesis and herbicidal activity of novel N-(2,2,2)-trifluoroethylpyrazole derivatives” (J Agric Food Chem, 2010).

Tests used:
[1] = test system: Digitaria sanguinalis; assay: Herbicidal activity against Digitaria sanguinalis (hairy crabgrass) assessed as inhibition of fresh weed plant weights at 600 g ai/ha using pre-emergence treatment protocol under greenhouse conditions relative to untreated control; format: functional
Method in brief: (§1)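 Pre-emergence test in plastic pots kept in a greenhouse at 22-25 °C. Fresh weight of aerial plant parts was measured 20 days later, and percent inhibition calculated relative to water-sprayed controls. Metolachlor served as the positive control. Three replicates were run per concentration.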

[2] = test system: Portulaca oleracea; assay: Herbicidal activity against Portulaca oleracea assessed as inhibition of root growth at […] measured 7 days post treatment; format: functional; set-up: dose or concentration left out as unconfirmed; conditions: 168 h, read-out: GI
[3] = test system: Echinochloa crus-galli; assay: Herbicidal activity against Echinochloa crus-galli (barnyard grass) assessed as inhibition of shoot growth at […] measured 7 days post treatment; format: functional; set-up: dose or concentration left out as unconfirmed; conditions: 168 h, read-out: GI
[4] = test system: Echinochloa crus-galli; assay: Herbicidal activity against Echinochloa crus-galli (barnyard grass) assessed as inhibition of root growth at […] measured 7 days post treatment; format: functional; set-up: dose or concentration left out as unconfirmed; conditions: 168 h, read-out: GI
[5] = test system: Portulaca oleracea; assay: Herbicidal activity against Portulaca oleracea assessed as inhibition of shoot growth at […] measured 7 days post treatment; format: functional; conditions: 168 h, read-out: GI
Method in brief: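 Petri-dish agar assay. A 10 g/L stock of compound in acetone was mixed into molten agar; the untreated control was agar without compound. Seeds were placed on the agar surface and the cups were covered with glass lids. Incubation was 25 ± 1 °C, 50-55% RH, 12 h light/12 h dark, for 7 days. Root and shoot lengths were measured and growth inhibition calculated against the control, in three replicates.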

[6] = test system: Echinochloa crus-galli; assay: Herbicidal activity against Echinochloa crus-galli (barnyard grass) assessed as inhibition of fresh weed plant weights at 600 g ai/ha using pre-emergence treatment protocol under greenhouse conditions relative to untreated control; format: functional; method in brief: as §1
[7] = test system: Brassica rapa subsp. oleifera; assay: Toxicity against Brassica rapa subsp. oleifera var. JING GUAN 1 assessed as inhibition of fresh weed plant weights at 300 g ai/ha using pre-emergence treatment protocol under greenhouse conditions relative to untreated control; format: organism-based; conditions: in vivo, other; method in brief: as §1
[8] = test system: Echinochloa crus-galli; assay: Herbicidal activity against Echinochloa crus-galli (barnyard grass) assessed as inhibition of fresh weed plant weights at 1404 g ai/ha using pre-emergence treatment protocol under field trials conditions measured 30 days post soil treatment relative to untreated control; format: functional; conditions: 720 h
[9] = test system: Zea mays; assay: Toxicity against Zea mays var. SHEN DAN 17 (maize) assessed as inhibition of fresh weed plant weights at 600 g ai/ha using pre-emergence treatment protocol under greenhouse conditions relative to untreated control; format: organism-based; conditions: in vivo, other; method in brief: as §1
[10] = test system: Echinochloa crus-galli; assay: Herbicidal activity against Echinochloa crus-galli (barnyard grass) assessed as inhibition of fresh weed plant weights at 300 g ai/ha using pre-emergence treatment protocol under greenhouse conditions relative to untreated control; format: functional; method in brief: as §1
[11] = test system: Digitaria sanguinalis; assay: Herbicidal activity against Digitaria sanguinalis (hairy crabgrass) assessed as inhibition of fresh weed plant weights at 1404 g ai/ha using pre-emergence treatment protocol under field trials conditions measured 30 days post soil treatment relative to untreated control; format: functional; conditions: 720 h
[12] = test system: Eleusine indica; assay: Herbicidal activity against Eleusine indica assessed as inhibition of fresh weed plant weights at 600 g ai/ha using pre-emergence treatment protocol under greenhouse conditions relative to untreated control; format: functional; method in brief: as §1
[13] = test system: Portulaca oleracea; assay: Herbicidal activity against Portulaca oleracea assessed as inhibition of fresh weed plant weights at 300 g ai/ha using pre-emergence treatment protocol under greenhouse conditions relative to untreated control; format: functional; method in brief: as §1
[14] = test system: Brassica rapa subsp. oleifera; assay: Toxicity against Brassica rapa subsp. oleifera var. JING GUAN 1 assessed as inhibition of fresh weed plant weights at 600 g ai/ha using pre-emergence treatment protocol under greenhouse conditions relative to untreated control; format: organism-based; conditions: in vivo, other; method in brief: as §1
[15] = test system: Brassica rapa subsp. oleifera; assay: Toxicity against Brassica rapa subsp. oleifera var. JING GUAN 1 assessed as inhibition of fresh weed plant weights at 150 g ai/ha using pre-emergence treatment protocol under greenhouse conditions relative to untreated control; format: organism-based; conditions: in vivo, other; method in brief: as §1
[16] = test system: Portulaca oleracea; assay: Herbicidal activity against Portulaca oleracea assessed as inhibition of fresh weed plant weights at 1404 g ai/ha using pre-emergence treatment protocol under field trials conditions measured 30 days post soil treatment relative to untreated control; format: functional; conditions: 720 h
[17] = test system: Digitaria sanguinalis; assay: Herbicidal activity against Digitaria sanguinalis (hairy crabgrass) assessed as inhibition of fresh weed plant weights at 150 g ai/ha using pre-emergence treatment protocol under greenhouse conditions relative to untreated control; format: functional; method in brief: as §1
[18] = test system: Eleusine indica; assay: Herbicidal activity against Eleusine indica assessed as inhibition of fresh weed plant weights at 300 g ai/ha using pre-emergence treatment protocol under greenhouse conditions relative to untreated control; format: functional; method in brief: as §1
[19] = test system: Eleusine indica; assay: Herbicidal activity against Eleusine indica assessed as inhibition of fresh weed plant weights at 150 g ai/ha using pre-emergence treatment protocol under greenhouse conditions relative to untreated control; format: functional; method in brief: as §1
[20] = test system: Zea mays; assay: Toxicity against Zea mays var. SHEN DAN 17 (maize) assessed as inhibition of fresh weed plant weights at 300 g ai/ha using pre-emergence treatment protocol under greenhouse conditions relative to untreated control; format: organism-based; conditions: in vivo, other; method in brief: as §1
[21] = test system: Zea mays; assay: Toxicity against Zea mays var. SHEN DAN 17 (maize) assessed induction of crop injury at 1404 g ai/ha using pre-emergence treatment protocol under field trials conditions measured 30 days post soil treatment; format: organism-based; conditions: in vivo, other, 720 h
[22] = test system: Eleusine indica; assay: Herbicidal activity against Eleusine indica assessed as inhibition of fresh weed plant weights at 1404 g ai/ha using pre-emergence treatment protocol under field trials conditions measured 30 days post soil treatment relative to untreated control; format: functional; conditions: 720 h
[23] = test system: Echinochloa crus-galli; assay: Herbicidal activity against Echinochloa crus-galli (barnyard grass) assessed as inhibition of fresh weed plant weights at 150 g ai/ha using pre-emergence treatment protocol under greenhouse conditions relative to untreated control; format: functional; method in brief: as §1
[24] = test system: Portulaca oleracea; assay: Herbicidal activity against Portulaca oleracea assessed as inhibition of fresh weed plant weights at 600 g ai/ha using pre-emergence treatment protocol under greenhouse conditions relative to untreated control; format: functional; method in brief: as §1
[25] = test system: Portulaca oleracea; assay: Herbicidal activity against Portulaca oleracea assessed as inhibition of fresh weed plant weights at 150 g ai/ha using pre-emergence treatment protocol under greenhouse conditions relative to untreated control; format: functional; method in brief: as §1
[26] = test system: Digitaria sanguinalis; assay: Herbicidal activity against Digitaria sanguinalis (hairy crabgrass) assessed as inhibition of fresh weed plant weights at 300 g ai/ha using pre-emergence treatment protocol under greenhouse conditions relative to untreated control; format: functional; method in brief: as §1
[27] = test system: Convolvulus arvensis; assay: Herbicidal activity against Convolvulus arvensis assessed as inhibition of fresh weed plant weights at 1404 g ai/ha using pre-emergence treatment protocol under field trials conditions measured 30 days post soil treatment relative to untreated control; format: functional; conditions: 720 h

Q: Which inhibition at 600 g/ha [1] does the source give for Cc1nn(CC(F)(F)F)c(CSC2=NOC(C)(C)C2)c1Cl here?
A: The inhibition at 600 g/ha was 54%.

Q: What about the inhibition of growth [2] of the same compound?
A: Its inhibition of growth is 75%.

Q: And the inhibition of growth [3]?
A: Its inhibition of growth is 88%.

Q: And the inhibition of growth [4]?
A: Its inhibition of growth is 89%.

Q: And the inhibition of growth at 100000 µg/mL [5]?
A: The inhibition of growth at 100000 µg/mL was 54%.

Q: What about the inhibition at 600 g/ha [6] of the same compound?
A: The inhibition at 600 g/ha was 81%.

Q: For Cc1nn(CC(F)(F)F)c(CSC2=NOC(C)(C)C2)c1Br, which inhibition at 600 g/ha [1] is on record?
A: The inhibition at 600 g/ha was 74%.

Q: What about the inhibition of growth [2] of the same compound?
A: Its inhibition of growth is 80%.

Q: And the inhibition of growth [3]?
A: Its inhibition of growth is 88%.

Q: And the inhibition of growth [4]?
A: Its inhibition of growth is 86%.

Q: What about the inhibition of growth at 100000 µg/mL [5] of the same compound?
A: Its inhibition of growth at 100000 µg/mL is 54%.

Q: What about the inhibition at 600 g/ha [6] of the same compound?
A: The inhibition at 600 g/ha was 82%.

Q: What does the source list for Cc1nn(CC(F)(F)F)c(CSC2=NOC(C)(C)C2)c1I?
A: inhibition at 600 g/ha [1]: 54%; inhibition of growth [2]: 81%; inhibition of growth [3]: 89%; inhibition of growth [4]: 86%; inhibition of growth at 100000 µg/mL [5]: 62%; inhibition at 600 g/ha [6]: 100%

Q: What does the source list for Cc1nn(CC(F)(F)F)c(CS(=O)(=O)C2=NOC(C)(C)C2)c1Br?
A: inhibition at 600 g/ha [1]: 79%; inhibition of growth [2]: 80%; inhibition of growth [3]: 81%; inhibition of growth [4]: 74%; inhibition of growth at 100000 µg/mL [5]: 62%; inhibition at 600 g/ha [6]: 100%

Q: Cc1nn(CC(F)(F)F)c(CS(=O)(=O)C2=NOC(C)(C)C2)c1I was tested. Which inhibition at 600 g/ha [1] did it give?
A: Its inhibition at 600 g/ha is 90%.

Q: And the inhibition of growth [2]?
A: Its inhibition of growth is 75%.

Q: What about the inhibition of growth [3] of the same compound?
A: The inhibition of growth was 84%.

Q: What about the inhibition of growth [4] of the same compound?
A: The inhibition of growth was 63%.

Q: And the inhibition of growth at 100000 µg/mL [5]?
A: The inhibition of growth at 100000 µg/mL was 62%.

Q: What about the inhibition at 600 g/ha [6] of the same compound?
A: The inhibition at 600 g/ha was 100%.

Q: Which results are given for CCc1cccc(C)c1N(C(=O)CCl)C(C)COC (configuration not stated) [METOLACHOR]?
A: inhibition (INH) [7]: 9%; inhibition at 600 g/ha [1]: 90%; inhibition at 1404 g/ha [8]: 100%; inhibition of growth [2]: 74%; inhibition (INH) [9]: 2%; inhibition at 300 g/ha [10]: 39%; inhibition at 1404 g/ha [11]: 95%; inhibition at 600 g/ha [12]: 97%; inhibition at 300 g/ha [13]: 57%; inhibition (INH) [14]: 11%; inhibition (INH) [15]: 0%; inhibition of growth [3]: 88%; inhibition at 1404 g/ha [16]: 100%; inhibition at 150 g/ha [17]: 43%; inhibition at 300 g/ha [18]: 98%; inhibition at 150 g/ha [19]: 84%; inhibition (INH) [20]: 2%; Activity [21]: 0%; inhibition at 1404 g/ha [22]: 99%; inhibition at 150 g/ha [23]: 25%; inhibition of growth [4]: 80%; inhibition at 600 g/ha [24]: 60%; inhibition at 150 g/ha [25]: 36%; inhibition at 300 g/ha [26]: 76%; inhibition of growth at 100000 µg/mL [5]: 62%; inhibition at 600 g/ha [6]: 50%; inhibition at 1404 g/ha [27]: 47%
